# Results reported in ChEMBL document CHEMBL3792331, “Identification and synthesis of potent and selective pyridyl-isoxazole based agonists of sphingosine-1-phosphate 1 (S1P1)” (Bioorg Med Chem Lett, 2016).
# Columns and labels:
# [1] = Selectivity index, ratio of EC50 for agonist activity at human S1P3 receptor expressed in EDG3-Ga15-bla HEK293T cell membranes to EC50 for agonist activity at human S1P1 receptor expressed in CHO cell membranes; format: cell-based
# Method in brief: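 S1P3/S1P1 ratio of GTPγ[35S] EC50s. Membranes from EDG3-Ga15-bla HEK293T (S1P3) or S1P1/CHO cells, […], 0.2 nM final [35S]GTP. HEPES pH 7.5 buffer with MgCl2, NaCl, EGTA, DTT, GDP, BSA and saponin. 45 min at room temperature, filtration read-out. Each EC50 taken at 50% of the compound's own Ymax.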
# [2] = system: Rattus norvegicus; test: Reduction in circulating lymphocytes in Lewis rat at 1 mg/kg, po after 4 hrs; format: functional
# Method in brief: (§1)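 Healthy Lewis rats dosed orally with test article as solution or suspension in vehicle, or vehicle alone. Blood drawn at 4 h and 24 h. Circulating lymphocyte percentage measured by hematology analyzer, expressed as reduction versus the vehicle group. Group average, n = 3–4.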
# [3] = system: Plasma; test: Ratio of plasma concentration Lewis rat at 1 mg/kg, po after 4 hrs to plasma concentration Lewis rat at 1 mg/kg, po after 24 hrs; format: ADME, organism-based; settings: in vivo
# Method in brief: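 Lewis rats given 1.0 mg/kg orally as solution or suspension in vehicle. Plasma drug concentration measured in blood drawn at 4 h and 24 h; 4 h/24 h ratio taken from these values.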
# [4] = target: Sphingosine 1-phosphate receptor 3 (Homo sapiens, UniProt Q99500); test: Agonist activity at human S1P3 receptor expressed in EDG3-Ga15-bla HEK293T cell membranes assessed as stimulation of [35S]GTPgamma binding incubated for 45 mins by liquid scintillation counting method; set-up: species or system HEK-293T
# Method in brief: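 Membranes from S1P1/CHO cells (S1P1) or EDG3-Ga15-bla HEK293T cells (S1P3), final protein […], with 3-fold compound dilutions. Buffer: 20 mM HEPES pH 7.5, 10 mM MgCl2, 150 mM NaCl, 1 mM EGTA, 1 mM DTT, GDP, 0.1% fatty acid free BSA, saponin. [35S]GTP 0.2 nM final. Room temperature, 45 min. Filtered, washed with water, dried 60 °C. EC50 taken at 50% of each compound's Ymax.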
# [5] = system: Rattus norvegicus; test: Reduction in circulating lymphocytes in Lewis rat at 1 mg/kg, po after 24 hrs; format: functional; method in brief: as §1
# [6] = system: Rattus norvegicus; test: Reduction in circulating lymphocytes in Lewis rat at 0.3 mg/kg, po after 24 hrs; format: functional; method in brief: as §1
# [7] = system: CHO; test: Selectivity index, ratio of EC50 for agonist activity at human S1P4 receptor to EC50 for agonist activity at human S1P1 receptor expressed in CHO cell membranes; format: cell-based
# [8] = Protein binding in human plasma; format: ADME, cell-free; settings: read-out: PPB (converted)
# [9] = Protein binding in mouse plasma; format: ADME, cell-free; settings: read-out: PPB (converted)
# [10] = Protein binding in rat plasma; format: ADME, cell-free; settings: read-out: PPB (converted)
# [11] = Protein binding in dog plasma; format: ADME, cell-free, Canis lupus familiaris; settings: read-out: PPB (converted)
# [12] = Protein binding in monkey plasma; format: ADME, cell-free, Macaca mulatta; settings: rhesus monkey, read-out: PPB (converted)
# [13] = target: hERG (KCNH2) (Homo sapiens, UniProt Q12809); test: Inhibition of human ERG at 10 uM by patch clamp assay
# [14] = species on record: Homo sapiens; test: Inhibition of potassium channel (unknown origin) at 10 uM by patch clamp assay
# [15] = target: T1, Cytochrome P450 2B6 (Homo sapiens, UniProt P20813); test: Inhibition of CYP2B6 (unknown origin); format: ADME
# T1 sequence (P20813 whole entry): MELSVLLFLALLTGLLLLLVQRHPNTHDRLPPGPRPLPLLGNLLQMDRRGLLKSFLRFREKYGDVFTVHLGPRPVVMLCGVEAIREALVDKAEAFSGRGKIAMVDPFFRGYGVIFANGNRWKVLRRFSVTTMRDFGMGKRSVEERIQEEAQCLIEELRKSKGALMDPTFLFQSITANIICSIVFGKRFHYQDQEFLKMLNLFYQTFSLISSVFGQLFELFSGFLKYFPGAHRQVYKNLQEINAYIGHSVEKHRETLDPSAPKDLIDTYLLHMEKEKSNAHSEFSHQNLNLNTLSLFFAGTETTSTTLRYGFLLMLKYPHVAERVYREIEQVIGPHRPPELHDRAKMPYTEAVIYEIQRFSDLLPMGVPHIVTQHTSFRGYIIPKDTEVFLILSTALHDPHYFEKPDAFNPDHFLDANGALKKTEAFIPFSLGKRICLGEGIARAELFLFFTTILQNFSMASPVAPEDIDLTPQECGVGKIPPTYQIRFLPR
# [16] = target: Cytochrome P450 2C9 (Homo sapiens, UniProt P11712); test: Inhibition of CYP2C9 (unknown origin); format: ADME
# [17] = target: Cytochrome P450 2C19 (Homo sapiens, UniProt P33261); test: Inhibition of CYP2C19 (unknown origin); format: ADME
# [18] = target: Cytochrome P450 3A4 (Homo sapiens, UniProt P08684); test: Inhibition of CYP3A4 (unknown origin); format: ADME
# [19] = Stability in mouse liver microsomes assessed as compound remaining; format: ADME
# [20] = Half life in mouse at 2 mg/kg, iv; format: ADME, organism-based; settings: in vivo
# [21] = system: Mus musculus; test: Clearance in mouse at 2 mg/kg, iv relative to hepatic blood flow; format: ADME, organism-based, Liver; settings: in vivo
# [22] = Volume of distribution at steady state in mouse at 2 mg/kg, iv; format: ADME, organism-based; settings: in vivo, read-out: Vdss
# Method in brief: (§2)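 Multi-species pharmacokinetic study with separate iv and oral dosing arms. Steady-state volume of distribution was taken from the iv arm: 2 mg/kg in mouse and rat, 1 mg/kg in cynomolgus monkey and dog. Oral doses in the same study were 5 mg/kg in mouse and rat and 1 mg/kg in monkey and dog.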
# [23] = Oral bioavailability in mouse at 5 mg/kg; format: ADME, organism-based; settings: in vivo
# [24] = Clearance in rat at 2 mg/kg, iv; format: ADME, organism-based; settings: in vivo
# [25] = system: Rattus norvegicus; test: Clearance in rat at 2 mg/kg, iv relative to hepatic blood flow; format: ADME, organism-based, Liver; settings: in vivo
# [26] = Volume of distribution at steady state in rat at 2 mg/kg, iv; format: ADME, organism-based; settings: in vivo, read-out: Vdss; method in brief: as §2
# [27] = system: Cynomolgus monkey; test: Clearance in cynomolgus monkey at 1 mg/kg, iv relative to hepatic blood flow; format: ADME, organism-based, Macaca fascicularis, Liver; settings: in vivo
# [28] = Oral bioavailability in cynomolgus monkey at 1 mg/kg; format: ADME, organism-based, Macaca fascicularis; settings: in vivo
# [29] = system: Cynomolgus monkey; test: Ratio of Cmax to Cmin in cynomolgus monkey at 1 mg/kg, po; format: ADME, organism-based, Macaca fascicularis; settings: in vivo
# [30] = Clearance in dog at 1 mg/kg, iv; format: ADME, organism-based, Canis lupus familiaris; settings: in vivo
# [31] = Volume of distribution at steady state in dog at 1 mg/kg, iv; format: ADME, organism-based, Canis lupus familiaris; settings: in vivo, read-out: Vdss; method in brief: as §2
# [32] = Oral bioavailability in dog at 1 mg/kg; format: ADME, organism-based, Canis lupus familiaris; settings: in vivo
# [33] = system: Canis familiaris; test: Ratio of Cmax to Cmin in dog at 1 mg/kg, po; format: ADME, organism-based, Canis lupus familiaris; settings: in vivo
# [34] = system: Rattus norvegicus; test: Anti-inflammatory activity in Lewis rat complete Freund's adjuvant-induced arthritis model of human rheumatoid arthritis assessed as reduction in hind paw swelling at 0.5 and 3 mg/kg, po QD for 21 days starting at day 0 by plethysmometry; format: functional, organism-based
# Method in brief: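 Male Lewis rats given complete Freund's adjuvant with heat-killed Mycobacterium butyricum subcutaneously at the tail base. Dosed orally once daily for 21 days from day 0. Hind paw volume measured by water displacement plethysmometry at baseline and over three weeks; increase above baseline calculated. Compared with vehicle, p<0.05.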
# Cytochrome P450 2C19, sequence (P33261 whole entry): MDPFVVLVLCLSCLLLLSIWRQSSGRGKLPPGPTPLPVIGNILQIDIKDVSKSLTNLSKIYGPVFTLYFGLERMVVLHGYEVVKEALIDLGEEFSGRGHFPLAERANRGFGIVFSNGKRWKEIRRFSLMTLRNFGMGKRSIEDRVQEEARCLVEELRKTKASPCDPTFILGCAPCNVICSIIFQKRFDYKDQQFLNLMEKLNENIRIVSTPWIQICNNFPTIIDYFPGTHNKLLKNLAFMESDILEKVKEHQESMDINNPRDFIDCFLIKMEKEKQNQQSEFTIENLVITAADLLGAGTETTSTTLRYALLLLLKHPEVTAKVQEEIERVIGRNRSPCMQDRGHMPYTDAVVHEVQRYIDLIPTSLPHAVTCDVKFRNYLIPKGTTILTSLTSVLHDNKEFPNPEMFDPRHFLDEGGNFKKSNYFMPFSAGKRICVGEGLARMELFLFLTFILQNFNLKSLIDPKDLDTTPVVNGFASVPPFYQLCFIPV
# Cytochrome P450 2C9, sequence (P11712 whole entry): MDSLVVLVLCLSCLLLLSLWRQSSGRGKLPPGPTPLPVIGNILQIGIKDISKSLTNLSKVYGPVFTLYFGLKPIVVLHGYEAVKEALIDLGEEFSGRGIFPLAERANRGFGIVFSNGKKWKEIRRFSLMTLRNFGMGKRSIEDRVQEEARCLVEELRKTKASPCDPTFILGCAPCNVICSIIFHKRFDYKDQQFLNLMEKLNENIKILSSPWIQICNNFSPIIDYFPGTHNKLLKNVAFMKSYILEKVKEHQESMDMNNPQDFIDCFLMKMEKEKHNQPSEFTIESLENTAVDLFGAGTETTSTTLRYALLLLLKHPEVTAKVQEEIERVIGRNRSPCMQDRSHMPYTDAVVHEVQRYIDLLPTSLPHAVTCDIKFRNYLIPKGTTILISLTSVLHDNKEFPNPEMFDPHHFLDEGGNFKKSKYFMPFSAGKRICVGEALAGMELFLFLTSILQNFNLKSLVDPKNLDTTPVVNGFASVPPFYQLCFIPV
# Sphingosine 1-phosphate receptor 3, sequence (Q99500 whole entry): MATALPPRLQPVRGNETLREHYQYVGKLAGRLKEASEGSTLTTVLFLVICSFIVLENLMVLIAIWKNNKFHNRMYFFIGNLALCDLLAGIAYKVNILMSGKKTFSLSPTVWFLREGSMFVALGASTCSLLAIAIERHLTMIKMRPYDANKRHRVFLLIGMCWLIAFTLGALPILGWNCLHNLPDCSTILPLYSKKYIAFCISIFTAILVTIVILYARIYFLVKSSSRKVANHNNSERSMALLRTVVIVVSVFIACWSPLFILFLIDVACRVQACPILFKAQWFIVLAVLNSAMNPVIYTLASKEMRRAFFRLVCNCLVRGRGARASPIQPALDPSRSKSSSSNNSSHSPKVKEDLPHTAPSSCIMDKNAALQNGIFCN
# hERG (KCNH2), sequence (Q12809 whole entry): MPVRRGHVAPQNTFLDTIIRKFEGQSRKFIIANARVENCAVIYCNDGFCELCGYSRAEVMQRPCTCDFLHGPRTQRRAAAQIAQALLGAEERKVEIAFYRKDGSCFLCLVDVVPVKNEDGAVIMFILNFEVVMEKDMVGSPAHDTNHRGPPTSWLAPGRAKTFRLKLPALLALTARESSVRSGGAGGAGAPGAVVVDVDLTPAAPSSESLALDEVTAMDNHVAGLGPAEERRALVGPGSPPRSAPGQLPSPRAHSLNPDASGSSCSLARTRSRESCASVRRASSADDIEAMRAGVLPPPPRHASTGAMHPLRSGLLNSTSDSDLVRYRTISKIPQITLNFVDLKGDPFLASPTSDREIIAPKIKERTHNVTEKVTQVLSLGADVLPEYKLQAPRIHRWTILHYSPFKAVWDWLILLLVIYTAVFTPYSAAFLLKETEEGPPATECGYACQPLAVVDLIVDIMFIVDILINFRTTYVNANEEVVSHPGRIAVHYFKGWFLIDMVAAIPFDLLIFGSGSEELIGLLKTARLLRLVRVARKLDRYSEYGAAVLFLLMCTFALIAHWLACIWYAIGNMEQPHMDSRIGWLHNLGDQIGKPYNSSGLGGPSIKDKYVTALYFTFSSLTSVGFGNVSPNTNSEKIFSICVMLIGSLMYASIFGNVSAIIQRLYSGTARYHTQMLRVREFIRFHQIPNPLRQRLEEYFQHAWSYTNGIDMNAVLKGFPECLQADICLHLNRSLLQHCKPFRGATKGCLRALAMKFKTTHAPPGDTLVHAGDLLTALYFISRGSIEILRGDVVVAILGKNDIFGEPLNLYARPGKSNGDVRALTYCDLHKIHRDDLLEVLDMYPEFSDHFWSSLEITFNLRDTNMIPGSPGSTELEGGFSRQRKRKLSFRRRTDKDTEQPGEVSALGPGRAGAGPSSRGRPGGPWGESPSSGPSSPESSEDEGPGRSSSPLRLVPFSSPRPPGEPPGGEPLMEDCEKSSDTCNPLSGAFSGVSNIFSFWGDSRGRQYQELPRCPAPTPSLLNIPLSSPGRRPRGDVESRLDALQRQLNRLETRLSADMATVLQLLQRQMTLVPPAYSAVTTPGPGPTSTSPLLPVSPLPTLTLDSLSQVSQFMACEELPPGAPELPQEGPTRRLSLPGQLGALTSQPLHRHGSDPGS
# Cytochrome P450 3A4, sequence (P08684 whole entry): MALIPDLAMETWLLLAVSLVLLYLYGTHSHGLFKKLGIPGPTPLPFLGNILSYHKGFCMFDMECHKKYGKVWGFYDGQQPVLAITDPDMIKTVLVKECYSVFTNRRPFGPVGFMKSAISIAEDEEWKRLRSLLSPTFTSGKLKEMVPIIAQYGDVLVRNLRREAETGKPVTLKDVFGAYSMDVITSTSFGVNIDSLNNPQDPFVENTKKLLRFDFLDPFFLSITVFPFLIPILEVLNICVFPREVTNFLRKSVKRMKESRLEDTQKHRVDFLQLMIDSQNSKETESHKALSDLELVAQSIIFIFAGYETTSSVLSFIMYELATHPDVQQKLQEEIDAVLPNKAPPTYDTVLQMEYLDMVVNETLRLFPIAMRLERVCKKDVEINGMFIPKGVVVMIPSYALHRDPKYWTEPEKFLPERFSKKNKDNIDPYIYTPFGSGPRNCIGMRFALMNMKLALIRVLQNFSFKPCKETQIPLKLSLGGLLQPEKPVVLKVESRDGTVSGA
compound,measurement,setting,value
O=C(O)C1CN(Cc2ccc(-c3noc(-c4onc(-c5ccccn5)c4C(F)(F)F)n3)cc2)C1,Ratio EC50,[1],4100
same,inhibition in vivo at 1 mg/kg,[2],85%
same,Ratio,[3],47
same,EC50,[4],2.9 µM
same,inhibition in vivo at 1 mg/kg,[5],80%
same,inhibition in vivo at 0.3 mg/kg,[6],50%
same,Ratio EC50,[7],3.2
same,fraction unbound,[8],0.005
same,fraction unbound,[9],0.006
same,fraction unbound,[10],0.024
same,fraction unbound,[11],0.274
same,fraction unbound,[12],0.065
same,inhibition at 10 µM,[13],13%
same,inhibition,[14],12%
same,IC50,[15],> 40 µM
same,IC50,[16],> 40 µM
same,IC50,[17],> 40 µM
same,IC50,[18],> 40 µM
same,Stability,[19],100%
same,half-life,[20],4.5 h
same,CL,[21],< 1%
same,Vd,[22],0.1 L/kg
same,bioavailability,[23],70%
same,clearance,[24],1 mL/min/kg
same,CL,[25],1.4%
same,Vd,[26],0.4 L/kg
same,CL,[27],32%
same,bioavailability,[28],12%
same,Ratio,[29],> 400
same,clearance,[30],2.6 mL/min/kg
same,Vd,[31],0.7 L/kg
same,bioavailability,[32],87%
same,Ratio,[33],7.4
same,Activity,[34],Dose-dependent effect
